≈ marks a conversion by molar mass, not a printed value.
Experiments:
Mus musculus = experiment: Antiinflammatory activity in mouse assessed as inhibition of carrageenan-induced increase in paw volume at 200 mg/kg administered 1 hr prior to carrageenan challenge measured after 3 hrs relative to control; type: functional
Summary of the method: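 Mice were fasted 2 h and placed in groups of five. Controls received saline i.p. Phenylbutazone was given at 100 mg/kg i.p., curcumin at 200 mg/kg i.p., and derivatives at 200 mg/kg. After 1 h, 0.1 mL of 1% carrageenan in saline was injected subplantar into the right hind paw. Paw volume was followed by plethysmometer for 3 h, and % inhibition was calculated as (Vc − Vt)/Vc × 100.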

HCT-116 = experiment: Cytotoxicity against human HCT116 cells after 24 hrs by MTT assay; type: functional, cell-based
Summary of the method: (§1)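 The MTT assay seeded 5 × 10⁴ cells per well and grew them 24 h in RPMI 1640 with compound at 2.5–200 µM. Medium without cells was the blank and adriamycin the positive control. MTT was added for 4 h at 37 °C, formazan was solubilised, and absorbance was read at 570 nm. IC50 is the concentration that cuts viability 50% against untreated cells.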

QG-56 = experiment: Cytotoxicity against human QG56 cells after 24 hrs by MTT assay; type: functional, cell-based; summary of the method: as §1
HeLa = experiment: Cytotoxicity against human HeLa cells after 24 hrs by MTT assay; type: functional, cell-based; summary of the method: as §1
HepG2 = experiment: Cytotoxicity against human HepG2 cells after 24 hrs by MTT assay; type: functional, cell-based; summary of the method: as §1
Trichoderma viride [1] = experiment: Antifungal activity against Trichoderma viride MTCC 1107 after 48 hrs; type: functional; details: MTCC 1107, 48 h
Trichoderma viride [2] = experiment: Antifungal activity against Trichoderma viride MTCC 1107 assessed as zone of inhibition at 20 uM after 48 hrs by disc diffusion method; type: functional; details: MTCC 1107, 48 h, read-out: IZ
Summary of the method: (§2)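 Spores from 4-day potato dextrose agar cultures, suspended in sterile water at 1.5 × 10⁵ CFU/mL. 0.2 mL was spread on potato dextrose agar. 5 mm filter-paper discs soaked with test compound were laid on the lawn. Incubation was 48 h at 28 °C, then the inhibition zone was measured in mm. Fluconazole was the positive control and acetone the negative control.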

Trichoderma viride [3] = experiment: Antifungal activity against Trichoderma viride MTCC 1107 assessed as zone of inhibition at 40 uM after 48 hrs by disc diffusion method; type: functional; details: MTCC 1107, 48 h, read-out: IZ; summary of the method: as §2
Trichoderma viride [4] = experiment: Antifungal activity against Trichoderma viride MTCC 1107 assessed as zone of inhibition at 80 uM after 48 hrs by disc diffusion method; type: functional; details: MTCC 1107, 48 h, read-out: IZ; summary of the method: as §2
Curvularia lunata [5] = experiment: Antifungal activity against Curvularia lunata MTCC 581 after 48 hrs; type: functional; details: MTCC 581, 48 h
Curvularia lunata [6] = experiment: Antifungal activity against Curvularia lunata MTCC 581 assessed as zone of inhibition at 20 uM after 48 hrs by disc diffusion method; type: functional; details: MTCC 581, 48 h, read-out: IZ; summary of the method: as §2
Curvularia lunata [7] = experiment: Antifungal activity against Curvularia lunata MTCC 581 assessed as zone of inhibition at 40 uM after 48 hrs by disc diffusion method; type: functional; details: MTCC 581, 48 h, read-out: IZ; summary of the method: as §2
Aspergillus flavus [8] = experiment: Antifungal activity against Aspergillus flavus MTCC 1021 after 48 hrs; type: functional; details: MTCC 1021, 48 h
Curvularia lunata [9] = experiment: Antifungal activity against Curvularia lunata MTCC 581 assessed as zone of inhibition at 80 uM after 48 hrs by disc diffusion method; type: functional; details: MTCC 581, 48 h, read-out: IZ; summary of the method: as §2
Aspergillus flavus [10] = experiment: Antifungal activity against Aspergillus flavus MTCC 1021 assessed as zone of inhibition at 20 uM after 48 hrs by disc diffusion method; type: functional; details: MTCC 1021, 48 h, read-out: IZ; summary of the method: as §2
Aspergillus flavus [11] = experiment: Antifungal activity against Aspergillus flavus MTCC 1021 assessed as zone of inhibition at 40 uM after 48 hrs by disc diffusion method; type: functional; details: MTCC 1021, 48 h, read-out: IZ; summary of the method: as §2
Aspergillus flavus [12] = experiment: Antifungal activity against Aspergillus flavus MTCC 1021 assessed as zone of inhibition at 80 uM after 48 hrs by disc diffusion method; type: functional; details: MTCC 1021, 48 h, read-out: IZ; summary of the method: as §2
Aspergillus niger [13] = experiment: Antifungal activity against Aspergillus niger MTCC 1108 after 48 hrs; type: functional; details: MTCC 1108, 48 h
Aspergillus niger [14] = experiment: Antifungal activity against Aspergillus niger MTCC 1108 assessed as zone of inhibition at 20 uM after 48 hrs by disc diffusion method; type: functional; details: MTCC 1108, 48 h, read-out: IZ; summary of the method: as §2
Aspergillus niger [15] = experiment: Antifungal activity against Aspergillus niger MTCC 1108 assessed as zone of inhibition at 40 uM after 48 hrs by disc diffusion method; type: functional; details: MTCC 1108, 48 h, read-out: IZ; summary of the method: as §2
Aspergillus niger [16] = experiment: Antifungal activity against Aspergillus niger MTCC 1108 assessed as zone of inhibition at 80 uM after 48 hrs by disc diffusion method; type: functional; details: MTCC 1108, 48 h, read-out: IZ; summary of the method: as §2
Escherichia coli [17] = experiment: Antimicrobial activity against Escherichia coli ATCC 35218 after 24 hrs by broth micro serial dilution method; type: functional; details: ATCC 35218, 24 h
Summary of the method: (§3)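 This was broth microdilution in autoclaved Mueller-Hinton broth. 150 µL of compound per well was serially diluted […], and 50 µL of test organism was added. Plates were incubated 24 h at 37 °C and optical density was read.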

Escherichia coli [18] = experiment: Antimicrobial activity against Escherichia coli ATCC 35218 assessed as diameter of inhibition zone at 20 uM after 24 hrs by Kirby -Baur disc diffusion method; type: functional; details: ATCC 35218, 24 h, read-out: DIZ
Summary of the method: (§4)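 Kirby-Bauer disc diffusion was used. Acetone stocks (160 µM) were serially doubled down to 80, 40 and 20 µM. 4 µL of each went onto 5 mm sterile paper discs, which were dried 30 min at 50 °C. Inoculum was 1.5 × 10⁸ CFU/mL diluted to 3 × 10² CFU/mL, and 50 µL was spread on Mueller-Hinton agar. After 24 h at 37 °C the inhibition-zone diameter was measured. Ciprofloxacin served as positive control.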

Escherichia coli [19] = experiment: Antimicrobial activity against Escherichia coli ATCC 35218 assessed as diameter of inhibition zone at 40 uM after 24 hrs by Kirby -Baur disc diffusion method; type: functional; details: ATCC 35218, 24 h, read-out: DIZ; summary of the method: as §4
Escherichia coli [20] = experiment: Antimicrobial activity against Escherichia coli ATCC 35218 assessed as diameter of inhibition zone at 80 uM after 24 hrs by Kirby -Baur disc diffusion method; type: functional; details: ATCC 35218, 24 h, read-out: DIZ; summary of the method: as §4
Pseudomonas aeruginosa [21] = experiment: Antimicrobial activity against Pseudomonas aeruginosa ATCC 15499 after 24 hrs by broth micro serial dilution method; type: functional; details: ATCC 15499, 24 h; summary of the method: as §3
Pseudomonas aeruginosa [22] = experiment: Antimicrobial activity against Pseudomonas aeruginosa ATCC 15499 assessed as diameter of inhibition zone at 20 uM after 24 hrs by Kirby -Baur disc diffusion method; type: functional; details: ATCC 15499, 24 h, read-out: DIZ; summary of the method: as §4
Pseudomonas aeruginosa [23] = experiment: Antimicrobial activity against Pseudomonas aeruginosa ATCC 15499 assessed as diameter of inhibition zone at 40 uM after 24 hrs by Kirby -Baur disc diffusion method; type: functional; details: ATCC 15499, 24 h, read-out: DIZ; summary of the method: as §4
Pseudomonas aeruginosa [24] = experiment: Antimicrobial activity against Pseudomonas aeruginosa ATCC 15499 assessed as diameter of inhibition zone at 80 uM after 24 hrs by Kirby -Baur disc diffusion method; type: functional; details: ATCC 15499, 24 h, read-out: DIZ; summary of the method: as §4
Salmonella typhi [25] = experiment: Antimicrobial activity against Salmonella typhi ATCC 23564 after 24 hrs by broth micro serial dilution method; type: functional, Salmonella enterica subsp. enterica serovar Typhi; details: Salmonella enterica, ATCC 23564, 24 h
Salmonella typhi [26] = experiment: Antimicrobial activity against Salmonella typhi ATCC 23564 assessed as diameter of inhibition zone at 20 uM after 24 hrs by Kirby -Baur disc diffusion method; type: functional, Salmonella enterica subsp. enterica serovar Typhi; details: Salmonella enterica, ATCC 23564, 24 h; read-out: DIZ
Salmonella typhi [27] = experiment: Antimicrobial activity against Salmonella typhi ATCC 23564 assessed as diameter of inhibition zone at 40 uM after 24 hrs by Kirby -Baur disc diffusion method; type: functional, Salmonella enterica subsp. enterica serovar Typhi; details: Salmonella enterica, ATCC 23564, 24 h; read-out: DIZ
Salmonella typhi [28] = experiment: Antimicrobial activity against Salmonella typhi ATCC 23564 assessed as diameter of inhibition zone at 80 uM after 24 hrs by Kirby -Baur disc diffusion method; type: functional, Salmonella enterica subsp. enterica serovar Typhi; details: Salmonella enterica, ATCC 23564, 24 h; read-out: DIZ
Bacillus cereus [29] = experiment: Antimicrobial activity against Bacillus cereus MTCC 7350 after 24 hrs by broth micro serial dilution method; type: functional; details: MTCC 7350, 24 h; summary of the method: as §3
Bacillus cereus [30] = experiment: Antimicrobial activity against Bacillus cereus MTCC 7350 assessed as diameter of inhibition zone at 20 uM after 24 hrs by Kirby -Baur disc diffusion method; type: functional; details: MTCC 7350, 24 h, read-out: DIZ; summary of the method: as §4
Bacillus cereus [31] = experiment: Antimicrobial activity against Bacillus cereus MTCC 7350 assessed as diameter of inhibition zone at 40 uM after 24 hrs by Kirby -Baur disc diffusion method; type: functional; details: MTCC 7350, 24 h, read-out: DIZ; summary of the method: as §4
Bacillus cereus [32] = experiment: Antimicrobial activity against Bacillus cereus MTCC 7350 assessed as diameter of inhibition zone at 80 uM after 24 hrs by Kirby -Baur disc diffusion method; type: functional; details: MTCC 7350, 24 h, read-out: DIZ; summary of the method: as §4
Staphylococcus aureus [33] = experiment: Antimicrobial activity against Staphylococcus aureus ATCC 11632 after 24 hrs by broth micro serial dilution method; type: functional; details: ATCC 11632, 24 h; summary of the method: as §3
Staphylococcus aureus [34] = experiment: Antimicrobial activity against Staphylococcus aureus ATCC 11632 assessed as diameter of inhibition zone at 20 uM after 24 hrs by Kirby -Baur disc diffusion method; type: functional; details: ATCC 11632, 24 h, read-out: DIZ; summary of the method: as §4
Staphylococcus aureus [35] = experiment: Antimicrobial activity against Staphylococcus aureus ATCC 11632 assessed as diameter of inhibition zone at 40 uM after 24 hrs by Kirby -Baur disc diffusion method; type: functional; details: ATCC 11632, 24 h, read-out: DIZ; summary of the method: as §4
Staphylococcus aureus [36] = experiment: Antimicrobial activity against Staphylococcus aureus ATCC 11632 assessed as diameter of inhibition zone at 80 uM after 24 hrs by Kirby -Baur disc diffusion method; type: functional; details: ATCC 11632, 24 h, read-out: DIZ; summary of the method: as §4

Structure (SMILES): COc1cc(/C=C/C(CC(/C=C/c2ccc(O)c(OC)c2)=N/c2ccc(S(=O)(=O)Nc3nc(C)cc(C)n3)cc2)=N\c2ccc(S(=O)(=O)Nc3nc(C)cc(C)n3)cc2)ccc1O
- inhibition in vivo at 200 mg/kg (Mus musculus): 40.3%
- IC50 (HCT-116): 25 µM
- IC50 (QG-56): 50 µM
- IC50 (HeLa): 25 µM
- IC50 (HepG2): 50 µM
- MIC (Trichoderma viride [1]): 20 µM (≈ 17.8 µg/mL)
- zone of inhibition at 20 µM (Trichoderma viride [2]): 18 mm
- zone of inhibition at 40 µM (Trichoderma viride [3]): 19 mm
- zone of inhibition at 80 µM (Trichoderma viride [4]): 22 mm
- MIC (Curvularia lunata [5]): 20 µM (≈ 17.8 µg/mL)
- zone of inhibition at 20 µM (Curvularia lunata [6]): 12 mm
- zone of inhibition at 40 µM (Curvularia lunata [7]): 16 mm
- MIC (Aspergillus flavus [8]): 80 µM (≈ 71.1 µg/mL)
- zone of inhibition at 80 µM (Curvularia lunata [9]): 19 mm
- zone of inhibition at 20 µM (Aspergillus flavus [10]): 10 mm
- zone of inhibition at 40 µM (Aspergillus flavus [11]): 11 mm
- zone of inhibition at 80 µM (Aspergillus flavus [12]): 12 mm
- MIC (Aspergillus niger [13]): 40 µM (≈ 35.6 µg/mL)
- zone of inhibition at 20 µM (Aspergillus niger [14]): 8 mm
- zone of inhibition at 40 µM (Aspergillus niger [15]): 12 mm
- zone of inhibition at 80 µM (Aspergillus niger [16]): 14 mm
- MIC (Escherichia coli [17]): 20 µM (≈ 17.8 µg/mL)
- zone of inhibition at 20 µM (Escherichia coli [18]): 17 mm
- zone of inhibition at 40 µM (Escherichia coli [19]): 19 mm
- zone of inhibition at 80 µM (Escherichia coli [20]): 23 mm
- MIC (Pseudomonas aeruginosa [21]): 40 µM (≈ 35.6 µg/mL)
- zone of inhibition at 20 µM (Pseudomonas aeruginosa [22]): 14 mm
- zone of inhibition at 40 µM (Pseudomonas aeruginosa [23]): 18 mm
- zone of inhibition at 80 µM (Pseudomonas aeruginosa [24]): 23 mm
- MIC (Salmonella typhi [25]): 40 µM (≈ 35.6 µg/mL)
- zone of inhibition at 20 µM (Salmonella typhi [26]): 17 mm
- zone of inhibition at 40 µM (Salmonella typhi [27]): 21 mm
- zone of inhibition at 80 µM (Salmonella typhi [28]): 24 mm
- MIC (Bacillus cereus [29]): 40 µM (≈ 35.6 µg/mL)
- zone of inhibition at 20 µM (Bacillus cereus [30]): 11 mm
- zone of inhibition at 40 µM (Bacillus cereus [31]): 18 mm
- zone of inhibition at 80 µM (Bacillus cereus [32]): 21 mm
- MIC (Staphylococcus aureus [33]): 40 µM (≈ 35.6 µg/mL)
- zone of inhibition at 20 µM (Staphylococcus aureus [34]): 13 mm
- zone of inhibition at 40 µM (Staphylococcus aureus [35]): 18 mm
- zone of inhibition at 80 µM (Staphylococcus aureus [36]): 23 mm

Source: ChEMBL document CHEMBL2384906, “Biological activity, design, synthesis and structure activity relationship of some novel derivatives of curcumin containing sulfonamides” (Eur J Med Chem, 2013)
